Assays:
Human alphaherpesvirus 2 = test: Inhibition of viral cytopathic effect in infected human foreskin fibroblast cell monolayers of HSV-2 MS […] by 50%; type: functional, organism-based
Human alphaherpesvirus 1 [1] = test: Inhibition of plaque formation in monolayers of HSV-1 E-377 Vero cells by 50%; type: functional, organism-based; settings: Human alphaherpesvirus 1, Vero
Human alphaherpesvirus 1 [2] = test: Inhibition of plaque formation in monolayers of HSV-1 KOS Vero cells by 50%; type: functional, organism-based; settings: Human alphaherpesvirus 1, Vero
Procedure, shortened: (§1)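 Vero cells in DMEM with 5% FBS, seeded 1 day ahead, infected with ~100 PFU/well (KOS, TK+; KOSSB, TK−) for 1 h at 37 °C. Inoculum replaced with drug dilutions in duplicate: first 25, 10, 5, 1 µg/mL (KOS) or 50, 25, 10, 1 µg/mL (KOSSB), then 1:2 series. After 48 h at 37 °C, methanol fixation and Giemsa staining. EC50 from plaque counts versus no-drug controls.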

[3] = system: Human betaherpesvirus 5 (HCMV); test: Inhibition of viral cytopathic effect in infected human foreskin fibroblast cell in monolayers of HCMV AD-169 by 50%
Human alphaherpesvirus 1 [4] = test: Inhibition of plaque formation in monolayers of HSV-1 KOSSB(TK-) Vero cells by 50%; type: functional, organism-based; settings: Human alphaherpesvirus 1, Vero; procedure, shortened: as §1
Human alphaherpesvirus 3 = test: Inhibition of viral cytopathic effect in infected human foreskin fibroblast cell in monolayers of VZV Ellen […] by 50%; type: functional, organism-based
Human alphaherpesvirus 1 [5] = test: Inhibition of plaque formation in monolayers of HSV-1 KOS (TK+) Vero cells by 50%; type: functional, organism-based; settings: Human alphaherpesvirus 1, Vero; procedure, shortened: as §1
Human alphaherpesvirus 1 [6] = test: Inhibition of plaque formation in monolayers of HSV-1 E-377 (TK+) Vero cells by 50%; type: functional, organism-based; settings: Human alphaherpesvirus 1, Vero
Human alphaherpesvirus 1 [7] = test: Inhibition of plaque formation in monolayers of HSV-1 E-377(TK+) Vero cells by 50%; type: functional, organism-based; settings: Human alphaherpesvirus 1, Vero
Human alphaherpesvirus 1 [8] = test: Inhibition of plaque formation in monolayers of HSV-1 KOS (TK+)Vero cells by 50%; type: functional, organism-based; settings: Human alphaherpesvirus 1, Vero; procedure, shortened: as §1
[9] = system: Human betaherpesvirus 5 (HCMV); test: Inhibition of viral cytopathic effect in infected human foreskin fibroblast cell in monolayers of HCMV AD-169 by 50%; remark: listed apart in the source

Structure (SMILES) | EC50 (Human alphaherpesvirus 2) | EC50 (Human alphaherpesvirus 1 [1]) | EC50 (Human alphaherpesvirus 1 [2]) | EC50 [3] | EC50 (Human alphaherpesvirus 1 [4]) | EC50 (Human alphaherpesvirus 3) | EC50 (Human alphaherpesvirus 1 [5]) | EC50 (Human alphaherpesvirus 1 [6]) | EC50 (Human alphaherpesvirus 1 [7]) | EC50 (Human alphaherpesvirus 1 [8]) | EC50 [9]
N#CNC(CCl)c1cn([C@H]2C[C@H](O)[C@@H](CO)O2)c(=O)[nH]c1=O (stereo partly drawn) | 105 µM | 210 µM | 37.5 µM | 274 µM | > 150 µM | 31.5 µM | – | – | – | – | –
[N-]=[N+]=NCC(O)c1cn([C@H]2C[C@H](O)[C@@H](CO)O2)c(=O)[nH]c1=O (stereo partly drawn) | > 322 µM | > 322 µM | > 80 µM | > 322 µM | > 161 µM | > 322 µM | – | – | – | – | –
COC(CN=[N+]=[N-])c1cn([C@H]2C[C@H](O)[C@@H](CO)O2)c(=O)[nH]c1=O (stereo partly drawn) | > 300 µM | > 300 µM | > 75 µM | > 300 µM | > 150 µM | > 300 µM | – | – | – | – | –
N#CNC(CI)c1cn([C@H]2C[C@H](O)[C@@H](CO)O2)c(=O)[nH]c1=O (stereo partly drawn) | 77.8 µM | – | – | > 236 µM | 15.3 µM | 14.6 µM | 1.6 µM | 9.4 µM | – | – | –
N#CNC(CBr)c1cn([C@H]2C[C@H](O)[C@@H](CO)O2)c(=O)[nH]c1=O (stereo partly drawn) | 87.7 µM | – | – | > 266 µM | > 133 µM | 20.7 µM | – | – | 42.5 µM | 6.6 µM | –
N#CNC(CBr)c1cn(C2O[C@H](CO)[C@@H](O)[C@@H]2O)c(=O)[nH]c1=O (stereo partly drawn) | > 256 µM | > 256 µM | 62.5 µM | > 256 µM | > 125 µM | 32 µM | – | – | – | – | –
N#CNC(CI)c1cn(C2O[C@H](CO)[C@@H](O)[C@@H]2O)c(=O)[nH]c1=O (stereo partly drawn) | > 228 µM | > 228 µM | 22.8 µM | > 228 µM | > 114 µM | 11.4 µM | – | – | – | – | –
Nc1nc2c(ncn2COCCO)c(=O)[nH]1 [ACYCLOVIR] | 6.2 µM | 4.4 µM | 2.2 µM | – | 178 µM | – | – | – | – | – | –
O=c1[nH]c(=O)n([C@H]2C[C@H](O)[C@@H](CO)O2)cc1/C=C/Br [BRIVUDINE] | – | 2.7 µM | 1.5 µM | > 150 µM | > 150 µM | 0.003 µM | – | – | – | – | –
CCc1cn([C@H]2C[C@H](O)[C@@H](CO)O2)c(=O)[nH]c1=O [EDOXUDINE] | 58.5 µM | 42.9 µM | 19.5 µM | – | > 780 µM | 32.7 µM | – | – | – | – | > 390 µM
Nc1nc2c(ncn2COC(CO)CO)c(=O)[nH]1 [GANCICLOVIR] | – | – | – | 0.23 µM | – | – | – | – | – | – | –

Reference: ChEMBL document CHEMBL1134633, “Synthesis and antiviral activity of novel 5-(1-cyanamido-2-haloethyl) and 5-(1-hydroxy(or methoxy)-2-azidoethyl) analogues of uracil nucleosides” (J Med Chem, 2001)
